Experimental data published in ChEMBL document CHEMBL4033649, “Discovery of tetrahydrocarbazoles as dual pERK and pRb inhibitors” (Eur J Med Chem, 2017).

Test: Inhibition of ERK phosphorylation in human MDA-MB-231 cells after 1 hr
Type: cell-based
Procedure, shortened: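 MDA-MB-231 cells (25,000/well) grown 24 h, serum-starved 6 h, then exposed to compound 1 h (screen at 10 μM, n=3; dose-response for IC50). Cells fixed in 3.7% formaldehyde, permeabilized with 0.1% Triton X, immunostained with phospho-p44/p42 MAPK (T202/Y204) antibody plus anti-rabbit IgG secondary; TMB colour read by absorbance.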

**Q.** Which IC50 (Homo sapiens, MDA-MB-231, 1 h) does the source give for `CC1CCC(NC2CCCc3c2[nH]c2ccc([N+](=O)[O-])cc32)C1` (stereo unspecified) here?
**A.** 5.52 µM

**Q.** For `O=C(NC1CCc2c([nH]c3ccccc23)C1)c1cccc(F)c1` (stereo unspecified), which IC50 (Homo sapiens, MDA-MB-231, 1 h) is on record?
**A.** 8.1 µM

**Q.** Which IC50 (Homo sapiens, MDA-MB-231, 1 h) does the source give for `N#Cc1ccc(S(=O)(=O)NC2CCCc3c2[nH]c2ccccc32)cc1` (stereo unspecified) here?
**A.** > 100 µM

**Q.** For `O=S(=O)(NC1CCCc2c1[nH]c1ccccc21)c1ccc(F)cc1` (stereo unspecified), which IC50 (Homo sapiens, MDA-MB-231, 1 h) is on record?
**A.** > 100 µM

**Q.** Which IC50 (Homo sapiens, MDA-MB-231, 1 h) does the source give for `Cc1ccc2[nH]c3c(c2c1)CCC(NC1CCC(C)C1)C3` (stereo unspecified) [listing 1 of 2 here] here?
**A.** 6 µM

**Q.** For `CC1CCC(NC2CCc3c([nH]c4ccccc34)C2)C1` (stereo unspecified), which IC50 (Homo sapiens, MDA-MB-231, 1 h) is on record?
**A.** > 30 µM

**Q.** For `CC1CCC(NC2CCCc3c2[nH]c2ccccc32)C1` (stereo unspecified), which IC50 (Homo sapiens, MDA-MB-231, 1 h) is on record?
**A.** 3 µM

**Q.** For `Cc1ccc2[nH]c3c(c2c1)CCC(NC1CCC(C)C1)C3` (stereo unspecified) [listing 2 of 2 here], which IC50 is on record?
**A.** 5.5 µM

**Q.** With `Cc1ccc(CNC2CCc3c(n(C)c4ccccc34)C2)cc1` (stereo unspecified) as the compound, how does the IC50 (Homo sapiens, MDA-MB-231, 1 h) read?
**A.** 4.4 µM

**Q.** Which IC50 (Homo sapiens, MDA-MB-231, 1 h) does the source give for `c1ccc2c3c([nH]c2c1)CC(NC1CCOCC1)CC3` (stereo unspecified) here?
**A.** > 100 µM

**Q.** For `O=S(=O)(NC1CCc2c([nH]c3ccccc23)C1)c1cccnc1` (stereo unspecified), which IC50 (Homo sapiens, MDA-MB-231, 1 h) is on record?
**A.** 69.9 µM

**Q.** With `Cc1ccc2[nH]c3c(c2c1)CCC(NCc1ccccc1)C3` (stereo unspecified) as the compound, how does the IC50 (Homo sapiens, MDA-MB-231, 1 h) read?
**A.** 5.5 µM

**Q.** With `O=S(=O)(NC1CCc2c([nH]c3ccccc23)C1)c1ccc(F)cc1` (stereo unspecified) as the compound, how does the IC50 (Homo sapiens, MDA-MB-231, 1 h) read?
**A.** 7.5 µM

**Q.** For `Cc1ccc(CNC2CCc3c([nH]c4ccccc34)C2)cc1` (stereo unspecified), which IC50 (Homo sapiens, MDA-MB-231, 1 h) is on record?
**A.** 3.62 µM

**Q.** Which IC50 (Homo sapiens, MDA-MB-231, 1 h) does the source give for `c1ccc2c3c([nH]c2c1)C(NC1CCCCC1)CCC3` (stereo unspecified) here?
**A.** 9 µM

**Q.** With `c1ccc2c3c([nH]c2c1)CC(NC1CCCCC1)CC3` (stereo unspecified) as the compound, how does the IC50 (Homo sapiens, MDA-MB-231, 1 h) read?
**A.** 7 µM

**Q.** Which IC50 (Homo sapiens, MDA-MB-231, 1 h) does the source give for `Cc1ccc(CNC2CCc3c([nH]c4ccc(C)cc34)C2)cc1` (stereo unspecified) here?
**A.** 4.6 µM

**Q.** With `c1ccc2c3c([nH]c2c1)CC(NC1CCCC1)CC3` (stereo unspecified) as the compound, how does the IC50 (Homo sapiens, MDA-MB-231, 1 h) read?
**A.** 21 µM

**Q.** With `c1ccc2c3c([nH]c2c1)C(NC1CCCC1)CCC3` (stereo unspecified) [listing 1 of 2 here] as the compound, how does the IC50 (Homo sapiens, MDA-MB-231, 1 h) read?
**A.** 21 µM

**Q.** With `COc1cccc(C(=O)NC2CCc3c([nH]c4ccccc34)C2)c1` (stereo unspecified) as the compound, how does the IC50 (Homo sapiens, MDA-MB-231, 1 h) read?
**A.** 9 µM

**Q.** Which IC50 (Homo sapiens, MDA-MB-231, 1 h) does the source give for `c1ccc(CNC2CCc3c([nH]c4ccccc34)C2)cc1` (stereo unspecified) here?
**A.** 6.11 µM

**Q.** Which IC50 (Homo sapiens, MDA-MB-231, 1 h) does the source give for `N#Cc1ccc(S(=O)(=O)NC2CCc3c([nH]c4ccccc34)C2)cc1` (stereo unspecified) here?
**A.** 7 µM

**Q.** Which IC50 (Homo sapiens, MDA-MB-231, 1 h) does the source give for `O=S(=O)(NC1CCCc2c1[nH]c1ccccc21)c1cccnc1` (stereo unspecified) here?
**A.** > 100 µM

**Q.** With `c1ccc2c3c([nH]c2c1)C(NC1CCCC1)CCC3` (stereo unspecified) [listing 2 of 2 here] as the compound, how does the IC50 read?
**A.** 30 µM

**Q.** With `O=C(NC1CCc2c([nH]c3ccccc23)C1)c1ccccc1F` (stereo unspecified) as the compound, how does the IC50 (Homo sapiens, MDA-MB-231, 1 h) read?
**A.** 29.7 µM

**Q.** With `CNC(=O)c1cc(Oc2ccc(NC(=O)Nc3ccc(Cl)c(C(F)(F)F)c3)cc2)ccn1` [SORAFENIB] as the compound, how does the IC50 (Homo sapiens, MDA-MB-231, 1 h) read?
**A.** 0.063 µM
